# Data reported in ChEMBL document CHEMBL1795280, “Design, synthesis and activity of a potent, selective series of N-aryl pyridinone inhibitors of p38 kinase” (Bioorg Med Chem Lett, 2011).
# Tested on: Rattus norvegicus
# Test: Antiinflammatory activity in Lewis rat assessed as inhibition of LPS-induced TNFalpha production at 5 mg/kg, po administered 4 hrs before LPS challenge by ELISA
# Assay type: functional
# Details: not given
# Procedure, shortened: (§1)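 Adult male Lewis rats (225–250 g), fasted 18 h with free access to water. Compound or vehicle given by oral gavage (1 mL). LPS (E. coli 0111:B4) given 1 mg/kg i.v. in saline 2, 4 or 6 h later. Serum taken by cardiac puncture 90 min after LPS. TNFα quantified against a recombinant rat TNF standard curve with a four-parameter fit. Two vehicle groups per experiment, three experiments.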
row,SMILES,inhibition in vivo at 5 mg/kg [%]
1,Cc1cc(OCc2ccc(F)cc2F)c(Br)c(=O)n1-c1ccc(CNC(=O)CO)cc1,43

# Tested on: PBMC
# Test: Antiinflammatory activity in human PBMC assessed as inhibition of LPS-induced TNFalpha production treated 1 hr before LPS challenge measured after 18 hrs
# Assay type: functional, cell-based
# Details: not given
# Procedure, shortened: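 PBMCs isolated by Ficoll from heparinized blood of two healthy donors, in DMEM with 5% endotoxin-free FBS, 2.5 × 10⁵ cells/well. Pretreated 1 h with compound (0.0001–25 µM range), then stimulated 18 h with 22 ng/ml LPS. Final DMSO 0.25%. Secreted TNFα measured by MSD; IC50 reported.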
row,SMILES,IC50 [nM]
1,Cc1cccc(C)c1-n1c(C)cc(OCc2ccc(F)cc2F)c(Br)c1=O,25
2,Cc1cc(OCc2ccc(F)cc2F)c(Br)c(=O)n1-c1ccc(CNC(=O)CO)cc1,91

# Tested on: not listed separately
# Test: Metabolic stability in rat liver microsomes assessed as compound remaining at 2 uM after 45 mins by LC/MS analysis
# Assay type: ADME, Microsome
# Details: read-out: Stability
row,"remaining at 0.75 h, 2 µM [%]",SMILES
1,1,Cc1cccc(C)c1-n1c(C)cc(OCc2ccc(F)cc2F)c(Br)c1=O
2,83,Cc1cc(OCc2ccc(F)cc2F)c(Br)c(=O)n1-c1ccc(CNC(=O)CO)cc1

# Biological target: Mitogen-activated protein kinase 14 (Homo sapiens, UniProt Q16539)
# Sequence (Q16539 whole entry): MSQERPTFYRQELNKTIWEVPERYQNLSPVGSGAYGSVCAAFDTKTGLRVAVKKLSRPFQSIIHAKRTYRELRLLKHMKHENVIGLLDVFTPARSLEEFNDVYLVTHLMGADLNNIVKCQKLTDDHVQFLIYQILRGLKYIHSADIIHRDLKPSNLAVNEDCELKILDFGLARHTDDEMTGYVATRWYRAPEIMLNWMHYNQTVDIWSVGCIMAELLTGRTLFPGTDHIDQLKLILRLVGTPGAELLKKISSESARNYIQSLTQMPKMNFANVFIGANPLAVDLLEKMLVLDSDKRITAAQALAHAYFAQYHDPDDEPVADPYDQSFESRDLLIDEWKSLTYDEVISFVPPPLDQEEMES
# Test: Inhibition of p38alpha assessed as phosphorylation of […] after 60 mins by fluorescence assay
# Details: not given
# Procedure, shortened: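 Cascade assay in which activated p38α (6 pM final) activates unactivated MK2 (1 nM), which phosphorylates FITC-labelled Hsp27 peptide (1 nM) with […]. Inhibitor 0.2–10,000 nM. Room temperature, 60 min, EDTA quench. Phospho-peptide quantified by Caliper LabChip; IC50.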
row,IC50 [nM],SMILES
1,746,Cc1cc(OCc2ccc(F)cc2F)c(Br)c(=O)n1-c1ccc(C(=O)N(C)C)cc1
2,1,Cc1cc(OCc2ccc(F)cc2F)c(Br)c(=O)n1-c1c(Cl)cccc1Cl
3,102,Cc1cc(OCc2ccc(F)cc2F)c(Br)c(=O)n1-c1cccc(C(=O)N(C)C)c1
4,15,Cc1cc(OCc2ccc(F)cc2F)c(Br)c(=O)n1-c1c(F)cc(O)cc1F
5,9,O=c1c(Br)c(OCc2ccc(F)cc2F)cc(CN2CCOCC2)n1-c1c(F)cccc1F
6,2,Cc1cccc(C)c1-n1c(C)cc(OCc2ccc(F)cc2F)c(Br)c1=O
7,20,Cc1cc(OCc2ccc(F)cc2F)c(Br)c(=O)n1-c1ccc(CNC(=O)CO)cc1

# Tested on: not listed separately
# Test: Metabolic stability in human liver microsomes assessed as compound remaining at 2 uM after 45 mins by LC/MS analysis
# Assay type: ADME, Microsome
# Details: read-out: Stability
row,"remaining at 0.75 h, 2 µM [%]",SMILES
1,3,Cc1cccc(C)c1-n1c(C)cc(OCc2ccc(F)cc2F)c(Br)c1=O
2,88,Cc1cc(OCc2ccc(F)cc2F)c(Br)c(=O)n1-c1ccc(CNC(=O)CO)cc1

# Tested on: Rattus norvegicus
# Test: Antiinflammatory activity in Lewis rat assessed as inhibition of LPS-induced TNFalpha production at 20 mg/kg, po administered 2 hrs before LPS challenge by ELISA
# Assay type: functional
# Details: not given
# Procedure, shortened: as §1
row,SMILES,inhibition in vivo at 20 mg/kg [%]
1,Cc1cccc(C)c1-n1c(C)cc(OCc2ccc(F)cc2F)c(Br)c1=O,66
